# High-throughput results as filed in PubChem BioAssay.
# N-glyco inh = blocks N-linked glycosylation in D54 reporter cells; D54 ERlucT glycosylation luciferase reporter, 24 h; percent of 100 nM tunicamycin response; reporter increase, % at 12.5 µM; hit rate 0.23% among 360,000;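 active = mean luciferase reporter signal, scaled so untreated is 0 and the glycosylation-blocking control 100, at or above a set limit in every replicate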;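 also: luciferase carries N-glycosylation sites so blocking glycosylation raises the light; 0% = median of neutral control wells and 100% = median of 100 nM tunicamycin wells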
# CaV13 ICDI inh = Disruptors of the CACNA1D IQ motif to Ca2+-dependent inactivation inhibitor domain association, primary screening, Förster resonance energy transfer in intact living …; HEK cells, CFP/YFP FRET ICDI-IQ, plate reader, 10 min; percent FRET-ratio fall versus neutral wells; inhibition, % at 12.3 µM; hit rate 0.098% among 340,000; AID 743397;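 active = mean replicate inhibition of at least 30% and at least 1% of replicates passing that level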;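 also: 0% = median of the neutral control wells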
# HSF1 activator = increases HSF-1 driven luciferase reporter signal; NIH3T3-HGL HSF-1 luciferase reporter, MG132, 8 h; 100% = twice DMSO control signal; activation, % at 9 µM; hit rate 1.7% among 300,000;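 active = mean replicate activation of at least 50% with a set share of replicates each reaching 50%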;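 also: 0% = median of the neutral control wells and 100% = twice that signal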
# PvdQ acylase = blocks Pseudomonas aeruginosa PvdQ acylase activity. purified PvdQ acylase, fluorescence plate reader. inhibition, % at 10 µM. hit rate 0.063% among 340,000. AID 488965; in the data active = inhibition above about 30%, passing the limit was not always enough;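 also: 0% = vehicle neutral wells and 100% = reference inhibitor wells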
# PfHsp90 set2 = inhibits growth of yeast expressing Plasmodium falciparum Hsp90; hit rate 0.32% among 310,000; S. cerevisiae expressing PfHsp90, BacTiter-Glo ATP, 48 h; yeast lacking PDR1 and PDR3 efflux regulators; inhibition, % at 9.4 µM;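 active = every replicate shows inhibition above about 80%, whatever the replicate mean, limit read from the data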;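 also: 0% = DMSO neutral controls and 100% = 20 µM radicicol positive controls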
# T cruzi inh = T. cruzi replication inhibition; T. cruzi beta-gal in NIH3T3, luminescence, 90 h; inhibition, % (no concentration beside the values); hit rate 1.4% among 300,000; AID 1885;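 active = mean inhibition across valid replicates above about 55%, limit read from the data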;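 also: signal also drops with host cell toxicity which is not excluded here; 0% = plate median of DMSO wells and 100% = zero luminescence signal; higher percent means less beta-gal luminescence so fewer parasites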
#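 Test system: β-gal T. cruzi (Tulahuen C4) inside NIH/3T3 cells / Quantity: 5,000 cells/well / Measured by: luminescence from GalScreen with 0.05% NP40, read after 60 min / Medium: DMEM plus 2% FBS / Measure: parasite load inhibition, % / Reagent: Tulahuen C4 trypomastigotes, 5000/well / Schedule: co-culture of at least 90 h after 3 h attachment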
# Starred values were filed as active, the others as inactive; ? = inconclusive; . = not tested or not shown. The list is not random: actives were taken first. Their share in the collection is about 3%.
SMILES,N-glyco inh,CaV13 ICDI inh,HSF1 activator,PvdQ acylase,PfHsp90 set2,T cruzi inh
CC(=O)Nc1ccc(S(=O)(=O)Nc2nc3ccccc3nc2Nc2cccc(O)c2)cc1,0,-7,8,6,21,-4
CCOC(=O)C1=C(C)NC(C)=C(C(=O)OCC)C1/C=C/c1ccccc1,3,-8,18,-14,12,47
CCC(C)(C)n1nnnc1C(c1cccnc1)N1CCN(c2cccc(C(F)(F)F)c2)CC1 (centres undefined),-4,-5,-2,-6,62,62*
N=c1c(C(=O)NCCc2ccccc2)cc2c(=O)n3ccccc3nc2n1Cc1ccco1,-1,-4,75*,-7,-9,11
NC(=O)N/N=C/c1ccccc1OC(=O)c1cc2ccccc2oc1=O,0,-6,34,9,-3,-19
COC(=O)C1=C(C)N(Cc2ccc(C(F)(F)F)cc2)C(=NCC2CC2)NC1c1cccc(Cl)c1 (centres undefined),.,-12,.,.,.,.
S=C(Nc1ccccc1)N1CCCCCC1,0,-4,55*,4,0,-3
COCc1ccc(-c2c(-c3ccccc3OC)sc3cc4c(cc23)OCO4)cc1,-4,-10,.,-7,-15,.
COc1cccc(NC(=O)c2ccnc(N3CCC(C(=O)NCc4ccccc4OC)CC3)c2)c1,2,-15,111*,-3,4,-19
COc1ccc(NC(=O)c2cc(-c3cc(C)cc(F)c3)n[nH]2)cc1OC,1,-4,.,.,.,.
CN(C)CCOCCOc1ccc(Cl)cc1Br,-2,-4,-16,-2,-2,64*
COc1ccc(NC(=O)c2cc(-c3ccncc3)nc3ccccc23)c(OC)c1,-3,-7,.,2,21,.
O=C(Nc1ccc(Nc2ccccc2)cc1)c1ccc(Cl)cc1,-1,-5,3,-16,10,13
COc1cc(CNCCN2CCOCC2)ccc1OCc1ccc(Cl)cc1,-3,-7,39,-11,21,49
Cc1ccc([C@@H]2CC=C(C(=O)O)[C@H](c3ccc(F)cc3)N2S(=O)(=O)c2ccc(C)cc2)cc1,0,-7,.,8,4,.
Fc1ccc(COc2ccccc2CNCc2ccncc2)cc1,0,-4,11,-5,16,56*
Cc1ccc(S(=O)(=O)NCCC(=O)OC(C)C(=O)NC2CC2)cc1 (centres undefined),-1,-6,.,-3,-27,.
Cn1c(/C=C/c2ccc(Br)cc2)nc2ccccc2c1=O,5,-5,61*,-8,-6,0
Cc1nc(NC(=O)/C=C/c2ccco2)sc1C,7,-13,39,18,7,-40
Cc1ccc(Nc2cc(-n3cccn3)ncn2)c(C)c1,-5,-9,52*,-12,-65,9
O=C(Nc1ccccc1)Nc1nnc([C@H]2C[C@H](O)[C@@H](CO)O2)s1,-1,-4,.,.,.,.
Clc1ccc(SCCOCCN2CCc3ccccc3C2)cc1,-2,-7,3,-27,5,66*
CN1CCN(C(c2ccc(C(F)(F)F)cc2)c2ccc3cccnc3c2O)CC1 (centres undefined),.,-19,36,.,.,71*
CCCOC(=O)c1ccc(Oc2cn[nH]c2-c2ccc(OCC)cc2O)cc1,-4,-4,14,-5,98*,-3
COc1ccc2[nH]c(C)c(CCN(Cc3cccs3)C(=S)Nc3ccc(F)cc3)c2c1,-2,.,10,-12,15,55*
SMILES,N-glyco inh,CaV13 ICDI inh,HSF1 activator,PvdQ acylase,PfHsp90 set2,T cruzi inh
O=C(Nc1nc2ccccc2[nH]1)c1ccccc1OC(F)F,-15,-5,60*,-4,6,-5
CC1(C)CNC(=O)c2sc(NC(=O)c3ccccc3)nc2C1,0,-2,34,-13,-75,3
CO[C@H]1CN(C)C(=O)c2cc(NC(=O)c3ccccc3)ccc2OC[C@H](C)NC[C@@H]1C,.,-6,.,.,.,.
COc1ccc(C2CC(=O)C(c3ccc(F)cc3)=CN2Cc2ccccc2)cc1 (centres undefined),.,-2,.,.,.,.
CCOc1ccc(S(=O)(=O)c2c(C(=O)c3ccccc3)cnc3cc4c(cc23)OCCO4)cc1,-2,-3,68*,-12,-36,71*
CCOC(=O)[C@@H]1CSCCS(=O)(=O)N1C(=O)[C@H](Cc1ccccc1)NC(=O)OC(C)(C)C,.,-5,.,.,.,.
COc1ccc(-c2nn(-c3ccccc3)cc2/C=C/C(=O)N2CCN(c3ccccn3)CC2)cc1,-4,-4,-37,14,3,55*
CCCCCCCCN1C(=O)[C@@H](CC(=O)NCC23CC4CC(CC(C4)C2)C3)C[C@@]2(C(=O)OC)C1=C[C@H](C1CCCC1)O[C@@H]2C,.,-6,.,.,.,.
C=CCN1C(=O)c2n[nH]c(C(C)C)c2C1c1ccc2c(c1)OCO2 (centres undefined),.,-3,.,.,.,.
O=C(N/N=C\c1ccco1)Nc1cccc(Cl)c1,3,-16,69*,-8,5,0
CCCCS(=O)(=O)N1CCCc2nc(-c3ccccc3)ccc21,.,-4,.,.,.,.
CC(C)CN1C(=O)CSCC1(C)C(=O)NCc1ccccc1 (centres undefined),.,-9,.,.,.,.
COc1ccc(N(C(=O)c2cnccn2)C(C(=O)NC2CCCCC2)c2ccc(Cl)cc2)cc1 (centres undefined),2,.,-6,0,-30,2
Cc1ccc(S(=O)(=O)NCCC(C)C)cc1[N+](=O)[O-],1,-18,-9,53*,9,0
O=C(Cc1cccs1)Nc1cccc(-c2nc3cc4ccccc4cc3[nH]2)c1,14,-3,74*,1,24,37
Cc1ccccc1OCCCN1CCC(C(O)(c2ccccc2)c2ccccc2)CC1,.,-12,.,.,.,.
N#C/C(=C\c1ccco1)c1nc2ccccc2s1,-8,-7,80*,?,14,-8
Clc1cccc(CNc2ccn3nc(-c4cccc(OCc5ccccc5)c4)cc3n2)c1,-6,-9,.,.,.,.
CCC(CC)NCc1ccc2c(c1)c1ccccc1n2CC,-2,8,-17,-15,-11,28
O=C(O)CN1C(=O)/C(=C/c2ccccc2Br)Oc2ccccc21,3,-2,70*,8,6,-11
COC(=O)c1sc(N)c(C(=O)OC)c1Cn1ncc(Cl)c(Cl)c1=O,2,-4,61*,11,-9,-26
C[C@@H]1CN([C@H](C)CO)S(=O)(=O)c2ccc(C#Cc3ccccc3)cc2O[C@H]1CN(C)C(=O)Nc1ccc2c(c1)OCO2,-3,-6,.,.,.,.
S=C(NCc1ccccc1)N1CCn2cccc2C1c1cccnc1 (centres undefined),1,0,29,-6,-4,59*
c1ccc(-c2nc(NCc3cccnc3)c3oc4ccccc4c3n2)cc1,3,.,76*,-8,-19,56*
COc1ccc(-c2nc3ccccc3n2OCC(=O)O)cc1,-1,-4,32,-11,3,8
